ChEMBL document CHEMBL2034924, “Optimization of a Potent, Orally Active S1P1 Agonist Containing a Quinolinone Core” (ACS Med Chem Lett, 2012)
≈ marks a conversion by molar mass, not a printed value.

What was measured:
[1] = target: T1, Sphingosine 1-phosphate receptor 1 (Homo sapiens, UniProt P21453); assay: Agonist activity at human S1P1 receptor expressed in human U2OS cells co-expressing eGFP assessed as receptor internalization after 1 hr relative to 1-(4-(6-benzylbenzofuran-2-yl)-3-fluorobenzyl)azetidine-3-carboxylic acid; type: functional, cell-based
[2] = target: T2, Sphingosine 1-phosphate receptor 3 (Homo sapiens, UniProt Q99500); assay: Agonist activity at human S1P3 receptor expressed in CHO cells coexpressing Gq/i5 G-protein assessed as Ca2+ mobilization after 60 to 90 mins by FLIPR assay; type: functional, cell-based
Method in brief: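 Ca2+ mobilization in CHO-K1 cells transfected with hS1P3/Gq/i5. EC50 is the molar concentration giving a half-maximal response.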

[3] = target: T2, Sphingosine 1-phosphate receptor 3; assay: Agonist activity at human S1P3 receptor expressed in CHO cells coexpressing Gq/i5 G-protein assessed as Ca2+ mobilization at 25 uM after 60 to 90 mins by FLIPR assay; type: functional, cell-based
[4] = target: T1, Sphingosine 1-phosphate receptor 1; assay: Agonist activity at human S1P1 receptor expressed in human U2OS cells co-expressing eGFP assessed as receptor internalization after 1 hr; type: functional, cell-based
Method in brief: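 U2OS cells expressing an hS1P1-GFP fusion protein; the read-out was receptor internalization. EC50 is the molar concentration giving a half-maximal response.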

[5] = target: T2, Sphingosine 1-phosphate receptor 3; assay: Agonist activity at human S1P3 receptor expressed in CHO cells coexpressing Gq/i5 G-protein assessed as Ca2+ mobilization after 60 to 90 mins by FLIPR assay relative to 0.2 uM S1P
[6] = Plasma protein binding in rat; type: ADME, cell-free; conditions: read-out: PPB (converted)
Rattus norvegicus = assay: Lymphopenic activity in Lewis rat assessed as reduction in peripheral blood lymphocyte counts at 1 mg/kg, po measured 24 hrs post dosing relative to control; type: functional; parameters: scale not given: the % may be the effect or the level left
Method in brief: (§1)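 Female Lewis rats (N = 5/group) received a single oral dose of 1 mg/kg in 20% captisol, 1% HPMC, 1% pluronic F68, pH 2.1 with MSA. Peripheral lymphocyte count is given as percent-of-control reduction versus vehicle at 24 h. Total plasma drug concentration was measured at 24 h. Statistics used ANOVA/Dunnett versus vehicle.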

[7] = Plasma concentration in Lewis rat at 1 mg/kg, po measured 24 hrs post dosing; type: ADME, organism-based; parameters: dose 1 mg/kg, route oral; conditions: Lewis, plasma; method in brief: as §1
[8] = Intrinsic clearance in rat liver microsomes at 1 uM after 30 mins; type: ADME, Microsome; conditions: read-out: CLH
[9] = Efflux ratio of permeability in pig LLC-PK1 cells; type: ADME, cell-based, Sus scrofa
Method in brief: (§2)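 Parental porcine proximal tubule LLC-PK1 cell line. Apparent permeability was measured, and the efflux ratio was derived from it.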

[10] = Apparent permeability of the compound across pig LLC-PK1 cells; type: ADME, cell-based, Sus scrofa; method in brief: as §2
[11] = Solubility of the compound in simulated intestinal fluid at pH 6.8 after 2 to 3 days by HPLC analysis; type: physicochemical

T2 sequence (Q99500 whole entry): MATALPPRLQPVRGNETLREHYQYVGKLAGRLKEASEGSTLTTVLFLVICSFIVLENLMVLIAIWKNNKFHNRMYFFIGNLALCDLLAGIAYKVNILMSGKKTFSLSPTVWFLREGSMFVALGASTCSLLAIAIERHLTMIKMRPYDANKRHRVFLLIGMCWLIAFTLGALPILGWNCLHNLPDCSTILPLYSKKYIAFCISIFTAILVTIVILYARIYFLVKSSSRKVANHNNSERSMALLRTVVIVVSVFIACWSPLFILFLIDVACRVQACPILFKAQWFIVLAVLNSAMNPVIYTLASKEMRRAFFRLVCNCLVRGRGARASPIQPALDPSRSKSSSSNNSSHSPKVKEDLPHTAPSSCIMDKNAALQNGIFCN
T1 sequence (P21453 whole entry): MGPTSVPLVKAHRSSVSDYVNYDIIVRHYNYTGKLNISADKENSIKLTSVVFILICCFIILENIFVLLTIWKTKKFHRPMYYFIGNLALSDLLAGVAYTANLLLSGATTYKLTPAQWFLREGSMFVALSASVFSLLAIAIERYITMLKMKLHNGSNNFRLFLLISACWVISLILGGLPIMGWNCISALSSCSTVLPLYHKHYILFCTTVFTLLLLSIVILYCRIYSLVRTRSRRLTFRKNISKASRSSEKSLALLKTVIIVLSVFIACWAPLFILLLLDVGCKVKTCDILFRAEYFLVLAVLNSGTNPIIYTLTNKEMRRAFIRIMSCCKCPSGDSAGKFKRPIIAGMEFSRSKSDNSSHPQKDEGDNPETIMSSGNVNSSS

Row | Compound | Efficacy [1] [%] | EC50 [2] [nM] | Activity [3] [%] | EC50 [4] [nM] | Efficacy [5] [%] | fraction unbound [6] | concentration at 24 h [7] [ng/mL] | microsomal CLint at 1 µM [8] [µL/min/mg] | efflux ratio [9] | Papp [10] [×10⁻⁶ cm/s] | solubility [11] [µg/mL] | Activity (Rattus norvegicus) [%]
1 | Cn1cc(C(=O)Nc2ccc(-c3ccccc3)c(C(F)(F)F)c2)c(=O)c2ccc(CCCO)cc21 | 118 | > 25000 | < 10 | 15 |  |  |  |  |  |  |  | 
2 | Cn1cc(C(=O)Nc2ccc(-c3ccccc3)c(C(F)(F)F)c2)c(=O)c2cccc(CN)c21 | 118 | 5600 |  | 81 | 48 |  |  |  |  |  |  | 
3 | Cn1cc(C(=O)Nc2ccc(-c3ccccc3)c(C(F)(F)F)c2)c(=O)c2ccccc21 | 105 |  |  |  |  |  |  |  |  |  |  | 
4 | Cn1cc(C(=O)Nc2ccc(-c3ccccc3)c(C(F)(F)F)c2)c(=O)c2ccc(NCCC(=O)O)cc21 | 81 | > 25000 | < 10 | 150 |  |  |  |  |  |  |  | 

Continued, in another order:

Row | Efficacy [1] [%] | EC50 [2] [nM] | Activity [3] [%] | EC50 [4] [nM] | Efficacy [5] [%] | fraction unbound [6] | concentration at 24 h [7] [ng/mL] | microsomal CLint at 1 µM [8] [µL/min/mg] | efflux ratio [9] | Papp [10] [×10⁻⁶ cm/s] | solubility [11] [µg/mL] | Compound | Activity (Rattus norvegicus) [%]
5 | 104 | > 25000 | < 10 | 39 |  |  |  |  |  |  |  | Cn1cc(C(=O)Nc2ccc(-c3ccccc3)c(C(F)(F)F)c2)c(=O)c2cccc(CO)c21 | 
6 | 138 | 1600 |  | 180 | 28 |  |  |  |  |  |  | Cn1cc(C(=O)Nc2ccc(-c3ccccc3)c(C(F)(F)F)c2)c(=O)c2ccc(CC(=O)O)cc21 | 
7 | 106 | > 25000 | < 10 | 390 |  |  |  |  |  |  |  | Cn1cc(C(=O)Nc2ccc(-c3ccccc3)c(C(F)(F)F)c2)c(=O)c2cccc(CCO)c21 | 
8 | 125 | > 25000 | < 10 | 18 |  | 0.076 | 65 | < 14 | 1 | 2.8 | 27 (≈ 59.7 µM) | Cn1cc(C(=O)Nc2ccc(-c3ccccc3)c(C(F)(F)F)c2)c(=O)c2ccc(CO)cc21 | -44
9 | 103 | 1100 |  | 2000 | 11 |  |  |  |  |  |  | Cn1cc(C(=O)Nc2ccc(-c3ccccc3)c(C(F)(F)F)c2)c(=O)c2cccc(C(=O)O)c21 | 
